What was measured:
[1] = system: Human immunodeficiency virus 1; test: Antiviral effective concentration for Inhibitory activity on HIV-1(IIIB) replication in MT-4 cells; assay type: functional, organism-based; settings: Human immunodeficiency virus 1, MT4
Outline: (§1)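 MT-4 cells infected at MOI 0.01 (100 × CCID50) with HIV-1 (IIIB) or HIV-2 (ROD) in presence of graded compound concentrations; antiviral and cytotoxicity run in parallel, CC50 on mock-infected cells. After 5 days of growth, viable cells counted by MTT colorimetry. EC50 = concentration protecting 50% of infected cells from cytopathicity; values averaged over several experiments.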

[2] = system: Human immunodeficiency virus 2; test: Antiviral effective concentration for Inhibitory activity on HIV-2(ROD) replication in MT-4 cells; assay type: functional, organism-based; settings: Human immunodeficiency virus 2, MT4; outline: as §1
MT4 = test: 50% cytotoxic concentration was tested against HIV infected MT-4 cells; assay type: functional; settings: Homo sapiens, in the assay text read “mock-infected” for “HIV infected”; outline: as §1
[3] = target: C-X-C chemokine receptor type 4 (Homo sapiens, UniProt P61073); test: Inhibitory activity against CXCR4-specific monoclonal antibody 12G5 (mAb-12G5) binding to human chemokinin receptor CXCR4 in lymphocytic SUP-T1 cells; assay type: cell-based
Outline: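 SUP-T1 cells preincubated with compound or PBS 15 min at room temperature, washed, then exposed to CXCR4 mAb 12G5 for 30 min, washed, stained with FITC goat anti-mouse antibody for 30 min at room temperature. Flow cytometry measured percent positive cells and MFI; inhibition derived from MFI, IC50 calculated.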

Chain of C-X-C chemokine receptor type 4 (P61073 whole entry): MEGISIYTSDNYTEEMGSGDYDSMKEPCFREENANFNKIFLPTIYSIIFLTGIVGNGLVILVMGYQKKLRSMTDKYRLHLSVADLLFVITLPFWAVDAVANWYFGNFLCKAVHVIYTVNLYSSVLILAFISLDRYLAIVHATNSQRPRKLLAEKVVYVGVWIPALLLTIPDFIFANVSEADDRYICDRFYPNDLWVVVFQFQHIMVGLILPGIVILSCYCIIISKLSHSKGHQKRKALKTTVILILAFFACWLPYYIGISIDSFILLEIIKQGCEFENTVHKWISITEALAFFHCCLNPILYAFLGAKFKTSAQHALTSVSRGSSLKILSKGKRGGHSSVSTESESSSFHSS

| Compound | EC50 [1] | EC50 [2] | IC50 [3] | CC50 (MT4) |
| --- | --- | --- | --- | --- |
| c1cc2nc(c1)CCNCCN(Cc1ccc(CN3CCNCCc4cccc(n4)CCNCC3)cc1)CCNCC2 | 0.8 nM | 1.6 nM | 0.001 µM | 194 µM |
| c1cc(CN2CCCNCCNCCCNCC2)ccc1CN1CCCNCCNCCCNCC1 |  |  |  | > 421 µM |
| Clc1cc2nc(c1)CNCCCN(Cc1ccc(CN3CCCNCc4cc(Cl)cc(n4)CNCCC3)cc1)CCCNC2 | 751 nM | 759 nM | 5.74 µM | 17.8 µM |
| c1cc(CN2CCCNCCOCCNCCC2)ccc1CN1CCCNCCOCCNCCC1 | 4490 nM |  |  | > 244 µM |
| c1cc(CN2CCCSCCSCCCNCC2)ccc1CN1CCCSCCSCCCNCC1 | > 6840 nM | > 6840 nM | > 35 µM | 6.8 µM |
| COc1cc2nc(c1)CNCCCN(Cc1ccc(CN3CCCNCc4cc(OC)cc(n4)CNCCC3)cc1)CCCNC2 | 3100 nM | 8460 nM |  | 216 µM |
| c1cc2cc(c1)CNCCCN(Cc1ccc(CN3CCCNCc4cccc(c4)CNCCC3)cc1)CCCNC2 | 7960 nM |  |  | 133 µM |
| c1cc(CN2CCCNCCNCCNCCC2)ccc1CN1CCCNCCNCCNCCC1 | 33.7 nM | 42.2 nM | 0.067 µM | > 421 µM |
| c1cc(CN2CCCNCCCCCNCCC2)ccc1CN1CCCNCCCCCNCCC1 | 9610 nM |  | > 35 µM | 133 µM |
| c1cc(CN2CCCOCCOCCCNCC2)ccc1CN1CCCOCCOCCCNCC1 | > 363000 nM | > 363000 nM | > 35 µM | > 363 µM |
| c1cc2nc(c1)CNCCCN(Cc1ccc(CN3CCCNCc4cccc(n4)CNCCC3)cc1)CCCNC2 | 534 nM |  |  | 199 µM |
| Oc1cc2nc(c1)CNCCCN(Cc1ccc(CN3CCCNCc4cc(O)cc(n4)CNCCC3)cc1)CCCNC2 | 174000 nM | 200000 nM | > 35 µM | 200 µM |

Further lines, with some results ahead:

| EC50 [1] | EC50 [2] | IC50 [3] | Compound | CC50 (MT4) |
| --- | --- | --- | --- | --- |
| 421 nM | 1210 nM |  | c1cc2nc(c1)CCNCCCN(Cc1ccc(CN3CCCNCCc4cccc(n4)CCNCCC3)cc1)CCCNCC2 | 142 µM |
| 524 nM | 127 nM | 4.36 µM | c1cc2nc(c1)CNCCN(Cc1ccc(CN3CCNCc4cccc(n4)CNCC3)cc1)CCNC2 | 8.5 µM |
| 97.1 nM | 2.5 nM |  | c1cc(CN2CCNCc3cccc(n3)CNCC2)cc(CN2CCNCc3cccc(n3)CNCC2)c1 | 30 µM |
| 30900 nM | 20700 nM | > 35 µM | c1cc(CN2CCCNCc3cncc(n3)CNCCC2)ccc1CN1CCCNCc2cncc(n2)CNCCC1 | 209 µM |
| 1750 nM |  |  | c1ccc(-c2cc3nc(c2)CNCCCN(Cc2ccc(CN4CCCNCc5cc(-c6ccccc6)cc(n5)CNCCC4)cc2)CCCNC3)cc1 | 19.3 µM |

Source: ChEMBL document CHEMBL1132406, “Synthesis and structure-activity relationships of phenylenebis(methylene)-linked bis-azamacrocycles that inhibit HIV-1 and HIV-2 replication by antagonism of the chemokine receptor CXCR4” (J Med Chem, 1999)
